Results gathered from unrelated publications.
pIC50: −log10 of the molar value.
Cell line: U-937
Read-out: cell growth or viability

COc1cc(Nc2nccc(-c3cnn4nc(OC)ccc34)n2)cc(C(F)(F)F)c1
pIC50 (ATP luminescence): 6.68

CCCCCCCCC1=CC2C=CC=CC1C2C1CCCCC1=O (stereo not drawn)
pIC50 (flow cytometry): 7.08

COc1cc(-c2ncn(/C=C\C(=O)OC(C)C)n2)cc(C(F)(F)F)c1
pIC50 (72 h): 6.65

CC(C)[C@H](N)C(=O)N1CCC[C@H]1B(O)O
pIC50 (ATP luminescence; 48 h): < 4.22

CCC[C@H](Nc1nc(-c2ccc(NC(=O)NCC)c(OC)c2)ncc1C)c1cccnc1
pIC50 (fluorescence; 72 h): 7.48

CC(=O)OCCC1=CC2C=CC=CC1C2C1CCCCC1=O (stereo not drawn)
pIC50 (flow cytometry): 6.78

COc1cc2nccc(Oc3ccc(NC(=O)C4(C(=O)Nc5ccc(F)cc5)CC4)cc3)c2cc1OC
pIC50 (trypan blue; 72 h): 5.52

CC[C@]1(O)C[C@H]2CN(CCc3c([nH]c4ccccc34)[C@@](C(=O)OC)(c3cc4c(cc3OC)N(C=O)[C@H]3[C@@](O)(C(=O)OC)[C@H](OC(C)=O)[C@]5(CC)C=CCN6CC[C@]43[C@@H]65)C2)C1
pIC50 (fluorescence; 72 h): 8.12

CC(C)C[C@H](NC(=O)[C@H](Cc1ccccc1)NC(=O)c1cnccn1)B(O)O
pIC50 (ATP luminescence): 8.36

C#CCSc1nc(Sc2nnnn2-c2ccccc2)c2nnn(Cc3ccc(OC)cc3)c2n1
pIC50 (MTS; 6 days): 5.49

N[C@@H](CC(=O)N1CCN(C(c2ccc(F)cc2)c2ccc(F)cc2)CC1)C(=O)N1Cc2ccccc2C1
pIC50 (ATP luminescence; 48 h): 4.56

O=C1CCCCC1C1C2C=CC=CC1/C(=C/c1ccccc1)C2 (stereo not drawn)
pIC50 (flow cytometry): 7.11

CC(=O)O[C@H]1C(=O)[C@@]2(C)[C@H]([C@H](OC(=O)c3ccccc3)[C@]3(O)C[C@H](OC(=O)[C@H](O)[C@@H](NC(=O)c4ccccc4)c4ccccc4)C(C)=C1C3(C)C)[C@]1(OC(C)=O)CO[C@@H]1C[C@@H]2O
pIC50 (72 h): 8.57

CCOC(=O)CCC1=CC2C=CC=CC1C2C1CCCCC1=O (stereo not drawn)
pIC50 (flow cytometry): 7.29

Nc1nc(Nc2ccc3c(c2)CC[C@@H](N2CCCC2)CC3)nn1-c1cc2c(nn1)-c1ccccc1CCC2
pIC50 (trypan blue; 72 h): 5.84
